Assay results reported in ChEMBL document CHEMBL1122134, “Antimalarials. 14. 5-(aryloxy)-4-methylprimaquine analogues. A highly effective series of blood and tissue schizonticidal agents” (1982).

What was measured:
Plasmodium cynomolgi [1] = test: Cures in sporozoite-induced Plasmodium cynomolgi infected Rhesus monkeys (Macaca mulatta) on 0.1 mg/kg/day peroral dose after 7 days, n=2; format: functional; details: route oral
Plasmodium cynomolgi [2] = test: Cures in sporozoite-induced Plasmodium cynomolgi infected Rhesus monkeys (Macaca mulatta) on 0.316 mg/kg/day peroral dose after 7 days, n=2; format: functional; details: route oral
Plasmodium cynomolgi [3] = test: Cures in sporozoite-induced Plasmodium cynomolgi infected Rhesus monkeys (Macaca mulatta) on 1 mg/kg/day peroral dose after 7 days, n=2; format: functional; details: route oral
Plasmodium cynomolgi [4] = test: Relapses in sporozoite-induced Plasmodium cynomolgi infected Rhesus monkeys (Macaca mulatta) on 0.4375 mg/kg/day peroral dose after 1 day; format: functional; details: route oral
How it was run: (§1)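 Single oral dose (×1) in P. cynomolgi-infected rhesus monkeys, given alone or with chloroquine phosphate at 5 mg/kg of salt (×7). Drug was given in salt form but dose calculated as free base. Each animal scored as cure (C), suppressive failure (SF, blood not cleared) or relapse (R, tissues not cleared).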

Plasmodium cynomolgi [5] = test: Relapses in sporozoite-induced Plasmodium cynomolgi infected Rhesus monkeys (Macaca mulatta) on 0.875 mg/kg/day peroral dose after 1 day; format: functional; details: route oral; how it was run: as §1
Plasmodium cynomolgi [6] = test: Suppressive failures in sporozoite-induced Plasmodium cynomolgi infected Rhesus monkeys (Macaca mulatta) on 0.875 mg/kg/day peroral dose after 1 day; format: functional; details: route oral; how it was run: as §1
Plasmodium cynomolgi [7] = test: Suppressive failures in sporozoite-induced Plasmodium cynomolgi infected Rhesus monkeys (Macaca mulatta) on 1.75 mg/kg/day peroral dose after 1 day; format: functional; details: route oral; how it was run: as §1
Plasmodium cynomolgi [8] = test: Suppressive failures in sporozoite-induced Plasmodium cynomolgi infected Rhesus monkeys (Macaca mulatta) on 3.5 mg/kg/day peroral dose after 1 day; format: functional; details: route oral; how it was run: as §1
Plasmodium cynomolgi [9] = test: Cures in sporozoite-induced Plasmodium cynomolgi infected Rhesus monkeys (Macaca mulatta) on peroral 14 mg/kg/day (x 1) dose; format: functional; details: route oral; how it was run: as §1
Plasmodium cynomolgi [10] = test: Cures in sporozoite-induced Plasmodium cynomolgi infected Rhesus monkeys (Macaca mulatta) on 3.5 mg/kg/day peroral dose after 1 day; format: functional; details: route oral; how it was run: as §1
Plasmodium cynomolgi [11] = test: Cures in sporozoite-induced Plasmodium cynomolgi infected Rhesus monkeys (Macaca mulatta) on 7 mg/kg/day peroral dose after 1 day; format: functional; details: route oral; how it was run: as §1
[12] = Molar primaquine Index value of compound was determined; format: functional
Mus musculus [13] = test: Mean survival time of mice (Mus musculus) infected with Plasmodium berghei at 5 mg/kg(X 1)subcutaneous administration
Mus musculus [14] = test: Number of mice (Mus musculus) found toxic when infected with Plasmodium berghei at 640 mg/kg(X 1) subcutaneous administration
Mus musculus [15] = test: Number of cures out of five mice (Mus musculus) infected with Plasmodium berghei at 10 mg/kg(X 1) subcutaneous administration
Mus musculus [16] = test: Number of cures out of five mice (Mus musculus) infected with Plasmodium berghei at 40 mg/kg(X 1) subcutaneous administration
Mus musculus [17] = test: Number of cures out of five mice (Mus musculus) infected with Plasmodium berghei at 80 mg/kg(X 1) subcutaneous administration
Mus musculus [18] = test: Number of cures out of five mice (Mus musculus) infected with Plasmodium berghei at 20 mg/kg(X 1) subcutaneous administration
Mus musculus [19] = test: Number of cures out of five mice (Mus musculus) infected with Plasmodium berghei at 160 mg/kg(X 1) subcutaneous administration
Mus musculus [20] = test: Number of cures out of five mice (Mus musculus) infected with Plasmodium berghei at 320 mg/kg(X 1) subcutaneous administration
Mus musculus [21] = test: Number of cures out of five mice (Mus musculus) infected with Plasmodium berghei at 640 mg/kg(X 1) subcutaneous administration
Plasmodium cynomolgi [22] = test: Cures in sporozoite-induced Plasmodium cynomolgi infected Rhesus monkeys (Macaca mulatta) on 0.1 mg/kg/day peroral dose after 7 days, n=3; format: functional; details: route oral
Plasmodium cynomolgi [23] = test: Cures in sporozoite-induced Plasmodium cynomolgi infected Rhesus monkeys (Macaca mulatta) at 1 mg/kg/day (x 7) peroral dose; n=3; format: functional; details: route oral
Mus musculus [24] = test: Suppressive antimalarial activity against Plasmodium berghei in Rane mice (Mus musculus) test (five mice (Mus musculus)) at a dose of 5 mg/kg(X 1)A-active; format: functional
How it was run: (§2)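 Mice infected with Plasmodium berghei; five mice per dose. A single subcutaneous dose (mg/kg, ×1) was given 72 h after infection. Activity was scored as the increase in mean survival time over infected controls, with an increase of at least 100% counted as active. Cures are mice surviving at 60 days postinfection. Deaths attributed to the drug were scored as toxic.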

Mus musculus [25] = test: Number of animals found toxic out of five mice (Mus musculus) infected with Plasmodium berghei at 320 mg/kg(X 1)subcutaneous administration
Mus musculus [26] = test: Number of animals found toxic out of five mice (Mus musculus) infected with Plasmodium berghei at 640 mg/kg(X 1) subcutaneous administration
Mus musculus [27] = test: Number of cures out of five mice (Mus musculus) infected with Plasmodium berghei at 5 mg/kg(X 1) subcutaneous administration
Mus musculus [28] = test: Suppressive antimalarial activity against Plasmodium berghei in Rane mice (Mus musculus) test (five mice (Mus musculus)) at a dose of 5 mg/kg(X 1); format: functional; how it was run: as §2
Mus musculus [29] = test: Number of animals found toxic out of five mice (Mus musculus) infected with Plasmodium berghei at 320 mg/kg(X 1) subcutaneous administration
Mus musculus [30] = test: Number of animals found toxic out of five mice (Mus musculus) infected with Plasmodium berghei at 640 mg/kg(X 1) subcutaneous administration; remark: listed apart in the source
Plasmodium cynomolgi [31] = test: Cures in sporozoite-induced Plasmodium cynomolgi infected Rhesus monkeys (Macaca mulatta) on 1.3 mg/kg/day peroral dose after 7 days, n=6; format: functional; details: route oral
Mus musculus [32] = test: Suppressive antimalarial activity against Plasmodium berghei in Rane mice (Mus musculus) test (five mice (Mus musculus)) 20 mg/kg (X 1); format: functional; how it was run: as §2
Mus musculus [33] = test: Suppressive antimalarial activity against Plasmodium berghei in Rane mice (Mus musculus) test (five mice (Mus musculus)) 40 mg/kg (X 1); format: functional; how it was run: as §2
Mus musculus [34] = test: Suppressive antimalarial activity against Plasmodium berghei in Rane mice (Mus musculus) test (five mice (Mus musculus)) at a dose of 160 mg/kg (X 1); format: functional; how it was run: as §2
Mus musculus [35] = test: Suppressive antimalarial activity against Plasmodium berghei in Rane mice (Mus musculus) test (five mice (Mus musculus))80 mg/kg (X 1); format: functional; how it was run: as §2
Mus musculus [36] = test: Number of animals found toxic out of five mice (Mus musculus) infected with Plasmodium berghei at 160 mg/kg(X 1)subcutaneous administration
Plasmodium cynomolgi [37] = test: Radical curative activity in sporozoite-induced Plasmodium cynomolgi infected Rhesus monkeys (Macaca mulatta) on 14 mg/kg/day peroral dose after 1 day; format: functional; details: route oral; how it was run: as §1
Plasmodium cynomolgi [38] = test: Radical curative activity in sporozoite-induced Plasmodium cynomolgi infected Rhesus monkeys (Macaca mulatta) on 7 mg/kg/day peroral dose after 1 day; format: functional; details: route oral; how it was run: as §1
Plasmodium cynomolgi [39] = test: Radical curative activity in sporozoite-induced Plasmodium cynomolgi infected Rhesus monkeys (Macaca mulatta) on 1.75 mg/kg/day oral dose after 1 day; format: functional; how it was run: as §1
Plasmodium cynomolgi [40] = test: Radical curative activity in sporozoite-induced Plasmodium cynomolgi infected Rhesus monkeys (Macaca mulatta) after 3.5 mg/kg/day (x1) oral dose; format: functional; how it was run: as §1
Mus musculus [41] = test: Suppressive antimalarial activity against Plasmodium berghei in Rane mice (Mus musculus) test (five mice (Mus musculus)) 10 mg/kg(X 1); format: functional; how it was run: as §2

In the case of COc1cc(NC(C)CCCN)c2nccc(C)c2c1Oc1cccc(C(F)(F)F)c1.O=C(O)CCC(=O)O (stereo not given), the Cures (Plasmodium cynomolgi [1]) was 0, the Cures (Plasmodium cynomolgi [2]) was 2 and the Cures (Plasmodium cynomolgi [3]) was 2. For the same compound, the Relapses (Plasmodium cynomolgi [4]) was 4, the Relapses (Plasmodium cynomolgi [5]) was 1 and the Suppressive failures (Plasmodium cynomolgi [6]) was 3. The Suppressive failures (Plasmodium cynomolgi [7]) was 4, the Suppressive failures (Plasmodium cynomolgi [8]) was 1 and the Cures (Plasmodium cynomolgi [9]) was 1. The Cures (Plasmodium cynomolgi [10]) was 1, the Cures (Plasmodium cynomolgi [11]) was 2 and the Molar primaquine Index [12] was 4.8. For the same compound, the MST (Mus musculus [13]) was 6.9, the Cures (Mus musculus [14]) was 4 and the Cures (Mus musculus [15]) was 2. It also gave a Cures (Mus musculus [16]) of 5, a Cures (Mus musculus [17]) of 5 and a Cures (Mus musculus [18]) of 5. For the same compound, the Cures (Mus musculus [19]) was 5, the Cures (Mus musculus [20]) was 5 and the Cures (Mus musculus [21]) was 1.
COc1cc(NC(C)CCCN)c2nccc(C)c2c1Oc1ccc(F)cc1.O=P(O)(O)O (stereo not given) gave a Cures (Plasmodium cynomolgi [2]) of 2, a Cures (Plasmodium cynomolgi [22]) of 0 and a Cures (Plasmodium cynomolgi [23]) of 3. For the same compound, the MST (Mus musculus [24]) was 7, the Molar primaquine Index [12] was 4.2 and the Cures (Mus musculus [15]) was 3. It also gave a Cures (Mus musculus [16]) of 5, a Cures (Mus musculus [17]) of 5 and a Cures (Mus musculus [18]) of 4. The Cures (Mus musculus [19]) was 5, the Cures (Mus musculus [20]) was 4 and the Cures (Mus musculus [21]) was 3. The Cures (Mus musculus [25]) was 1 and the Cures (Mus musculus [26]) was 2.
With COc1cc(NC(C)CCCN)c2nccc(C)c2c1Oc1ccc(Cl)c(Cl)c1.O=P(O)(O)O (stereo not given) the Cures (Plasmodium cynomolgi [2]) was 1, the Cures (Plasmodium cynomolgi [22]) was 0 and the Cures (Plasmodium cynomolgi [23]) was 3. It also gave a Molar primaquine Index [12] of 1.3, a Cures (Mus musculus [27]) of 4 and a Cures (Mus musculus [15]) of 5. It also gave a Cures (Mus musculus [16]) of 5, a Cures (Mus musculus [17]) of 5 and a Cures (Mus musculus [18]) of 5. For the same compound, the Cures (Mus musculus [19]) was 5, the Cures (Mus musculus [20]) was 5 and the Cures (Mus musculus [21]) was 5.
Compound COc1cc(NC(C)CCCN)c2nccc(C)c2c1Oc1ccc(Cl)cc1Cl.O=P(O)(O)O (stereo not given) has a Cures (Plasmodium cynomolgi [2]) of 1, a Cures (Plasmodium cynomolgi [22]) of 0 and a Cures (Plasmodium cynomolgi [23]) of 3. For the same compound, the MST (Mus musculus [28]) was 5, the Molar primaquine Index [12] was 1.3 and the Cures (Mus musculus [15]) was 1. The Cures (Mus musculus [16]) was 5, the Cures (Mus musculus [17]) was 5 and the Cures (Mus musculus [18]) was 5. It also gave a Cures (Mus musculus [19]) of 5, a Cures (Mus musculus [20]) of 4 and a Cures (Mus musculus [21]) of 3. The “Toxic animals (out of 5)” value (Mus musculus [29]) was 1 and the Cures (Mus musculus [30]) was 2.
With COc1cc(NC(C)CCCN)c2ncccc2c1 (stereo not given) the Molar primaquine Index [12] was 1.
Work on COc1cc(NC(C)CCCN)c2ncccc2c1.O=P(O)(O)O.O=P(O)(O)O (stereo not given) [PRIMAQUINE PHOSPHATE] yielded a Cures (Plasmodium cynomolgi [2]) of 0, a Cures (Plasmodium cynomolgi [3]) of 1 and a Cures (Plasmodium cynomolgi [31]) of 6. It also gave an MST (Mus musculus [32]) of 4, an MST (Mus musculus [33]) of 5 and an MST (Mus musculus [34]) of 10.8. For the same compound, the MST (Mus musculus [35]) was 9.4, the Cures (Mus musculus [36]) was 2 and the “Toxic animals (out of 5)” value (Mus musculus [29]) was 5. For the same compound, the Cures (Mus musculus [30]) was 5.
With COc1cc(NC(C)CCCN)c2ncccc2c1 (stereo not given) [PRIMAQUINE] the Cures (Plasmodium cynomolgi [37]) was 2, the Cures (Plasmodium cynomolgi [38]) was 1 and the Cures (Plasmodium cynomolgi [39]) was 2. For the same compound, the Cures (Plasmodium cynomolgi [40]) was 2, the MST (Mus musculus [32]) was 2.2 and the MST (Mus musculus [33]) was 4.2. For the same compound, the MST (Mus musculus [34]) was 7, the MST (Mus musculus [35]) was 6.4 and the “Toxic animals (out of 5)” value (Mus musculus [29]) was 5. It also gave a Cures (Mus musculus [30]) of 5.
For COc1ccc(Oc2c(OC)cc(NC(C)CCCN)c3nccc(C)c23)cc1.O=P(O)(O)O (stereo not given), the Cures (Plasmodium cynomolgi [1]) was 0, the Cures (Plasmodium cynomolgi [2]) was 2 and the Cures (Plasmodium cynomolgi [23]) was 3. It also gave an MST (Mus musculus [41]) of 5.9, an MST (Mus musculus [28]) of 5.5 and a Molar primaquine Index [12] of 4.3. The Cures (Mus musculus [16]) was 5, the Cures (Mus musculus [17]) was 5 and the Cures (Mus musculus [18]) was 1. The Cures (Mus musculus [19]) was 5, the Cures (Mus musculus [20]) was 5 and the Cures (Mus musculus [21]) was 2. The Cures (Mus musculus [29]) was 0.
